In the assay the target is Platelet-activating factor acetylhydrolase 2, cytoplasmic (Homo sapiens) (UniProt Q99487). The experiment in a line: PAFAH2 active-site binding mode – biophysical, LC-MS/MS, purified enzyme, mechanism study for PAFAH2 inhibitor project, late-stage follow-up (AID 504486). The conditions noted are these: purified PAFAH2, LC-MS/MS active-site serine labeling. Summed up: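 Assay system – recombinant human PAFAH2 · Schedule – 30 min RT enzyme–compound exposure, 12 h 37 °C tryptic digest · Detection – LC-MS/MS peptide mapping of serine adduct · Read-out – active-site serine covalent modification, yes or no · Controls – DMSO-only enzyme sample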

Calls of active or inactive are those of the source.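 Rule for the calls: active = mass spectrometry shows covalent labeling of the catalytic serine in PAFAH2, a platelet-activating factor hydrolase; inactive = no covalent labeling of that serine detected.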

In the case of `O=C(N1CCCC1)n1ncc(-c2ccc(-c3ccccc3)cc2)n1`, the result was active.

(Values after PubChem BioAssay AID504486 (The Scripps Research Institute Molecular Screening Center, 2011).)
